Results taken from PMC6583925 (Journal of medicinal chemistry, 2019).

Experiments:
serine hydrolases = experiment: selectivity by gel-based ABPP with FP-Rh in mouse brain proteome; assay type: biochemical; conditions: FP-Rh probe
How it was run: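 Mouse brain homogenised in DPBS and cleared at 1,400 × g. Membranes pelleted at 16,000 × g (45 min, 4 °C) and resuspended in DPBS; used at 1 mg/mL. Test compound pretreatment: (thio)ureas 20 min at room temperature, NHH-carbamates 45 min at 37 °C. FP-Rh labelling (1 μM final) 45 min at 37 °C. Readout: 10% SDS-PAGE, in-gel fluorescence, band intensities quantified.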

THP-1 macrophages = experiment: cytokine measurements in M1-polarized THP-1 macrophages; assay type: cell-based, human; conditions: M1 stage THP-1 macrophages; DO264 0.1, 0.5, 1 μM, DO271 1 μM; 6 and 24 h
THP1 cells = experiment: cell viability assay; assay type: cell-based, human; conditions: 72 h, CellTiter-Glo
How it was run: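 THP-1 cells maintained in RPMI 1640 with 10% heat-inactivated FBS and 0.05 mM 2-mercaptoethanol at 2×105 to 1×10^6 cells/ml. Seeded at 3,000 cells per well; test compound added after 24 h at final 0.1 to 10 μM. After 72 h incubation, viability was read by CellTiter-Glo luminescence and normalized to vehicle-treated controls.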

[1] = tested on: broader panel of cell lines; experiment: cell viability assay; assay type: cell-based; conditions: all cell lines, 72 h
ABHD12 = biological target: T1, ABHD12 (Homo sapiens, UniProt Q8N2K0); conditions: cited from earlier work
T1 sequence (Q8N2K0 1-398): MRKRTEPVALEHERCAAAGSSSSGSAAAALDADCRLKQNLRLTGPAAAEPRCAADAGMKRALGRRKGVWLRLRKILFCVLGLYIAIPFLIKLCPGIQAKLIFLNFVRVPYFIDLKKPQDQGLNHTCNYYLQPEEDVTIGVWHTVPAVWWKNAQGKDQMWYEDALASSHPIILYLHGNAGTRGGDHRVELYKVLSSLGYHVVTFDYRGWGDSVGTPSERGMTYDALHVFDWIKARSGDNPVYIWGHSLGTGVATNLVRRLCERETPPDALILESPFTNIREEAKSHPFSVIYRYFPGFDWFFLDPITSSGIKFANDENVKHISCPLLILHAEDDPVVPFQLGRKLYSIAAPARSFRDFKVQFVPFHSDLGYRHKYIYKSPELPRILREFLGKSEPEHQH

[2] = 30 mg/kg, cited from earlier work
[3] = tested on: brain lyso-PS/PI and C20:4 PS content; conditions: mice; cited from earlier work
[4] = mice, four weeks of inhibitor treatment; cited from earlier work
[5] = tested on: lymphocytic choriomeningitis virus (LCMV) clone 13; conditions: mice; cited from earlier work

SMILES: FC(F)(F)Oc1ccc(Oc2ccnc(N3CCC(NC(=S)Nc4cccnc4)CC3)c2Cl)c(Cl)c1 [DO264]
- selectivity / off-targets among serine hydrolases (serine hydrolases): excellent selectivity over other serine hydrolases
- CCL3 level (THP-1 macrophages): elevated
- CCL4 level (THP-1 macrophages): elevated
- IL-1β level (THP-1 macrophages): concentration-dependent increases
- TNF-α level (THP-1 macrophages): concentration-dependent increases
- concentration that impaired the viability of THP1 cells (THP1 cells): ≥ 5 µM
- cytotoxicity at 1 μM [1]: without displaying cytotoxicity
- concentration giving full engagement of ABHD12 (ABHD12): 1 µM
- toxicity in mice ([2]; treatment for several weeks): without overt signs of toxicity
- total exposure levels in the periphery and brain ([2]; mice, p.o. or i.p. dosing): 3 to 9 µM
- brain lyso-PS/PI and C20:4 PS content [3]: substantial elevations
- auditory defects [4]: did not exhibit the auditory defects observed in ABHD12–/– mice
- immunological responses to LCMV clone 13 infection [5]: heightened immunological responses
